Our source for the Activity, Ki and IC50 values is ChEMBL document CHEMBL1144657, “Discovery of heterobicyclic templates for novel metabotropic glutamate receptor subtype 5 antagonists” (Bioorg Med Chem Lett, 2007).

Activity calls are given as the source filed them. The rule behind the calls is not given here.

Chain of Metabotropic glutamate receptor 5 (Rattus norvegicus) (P31424 21-1203 limits assumed): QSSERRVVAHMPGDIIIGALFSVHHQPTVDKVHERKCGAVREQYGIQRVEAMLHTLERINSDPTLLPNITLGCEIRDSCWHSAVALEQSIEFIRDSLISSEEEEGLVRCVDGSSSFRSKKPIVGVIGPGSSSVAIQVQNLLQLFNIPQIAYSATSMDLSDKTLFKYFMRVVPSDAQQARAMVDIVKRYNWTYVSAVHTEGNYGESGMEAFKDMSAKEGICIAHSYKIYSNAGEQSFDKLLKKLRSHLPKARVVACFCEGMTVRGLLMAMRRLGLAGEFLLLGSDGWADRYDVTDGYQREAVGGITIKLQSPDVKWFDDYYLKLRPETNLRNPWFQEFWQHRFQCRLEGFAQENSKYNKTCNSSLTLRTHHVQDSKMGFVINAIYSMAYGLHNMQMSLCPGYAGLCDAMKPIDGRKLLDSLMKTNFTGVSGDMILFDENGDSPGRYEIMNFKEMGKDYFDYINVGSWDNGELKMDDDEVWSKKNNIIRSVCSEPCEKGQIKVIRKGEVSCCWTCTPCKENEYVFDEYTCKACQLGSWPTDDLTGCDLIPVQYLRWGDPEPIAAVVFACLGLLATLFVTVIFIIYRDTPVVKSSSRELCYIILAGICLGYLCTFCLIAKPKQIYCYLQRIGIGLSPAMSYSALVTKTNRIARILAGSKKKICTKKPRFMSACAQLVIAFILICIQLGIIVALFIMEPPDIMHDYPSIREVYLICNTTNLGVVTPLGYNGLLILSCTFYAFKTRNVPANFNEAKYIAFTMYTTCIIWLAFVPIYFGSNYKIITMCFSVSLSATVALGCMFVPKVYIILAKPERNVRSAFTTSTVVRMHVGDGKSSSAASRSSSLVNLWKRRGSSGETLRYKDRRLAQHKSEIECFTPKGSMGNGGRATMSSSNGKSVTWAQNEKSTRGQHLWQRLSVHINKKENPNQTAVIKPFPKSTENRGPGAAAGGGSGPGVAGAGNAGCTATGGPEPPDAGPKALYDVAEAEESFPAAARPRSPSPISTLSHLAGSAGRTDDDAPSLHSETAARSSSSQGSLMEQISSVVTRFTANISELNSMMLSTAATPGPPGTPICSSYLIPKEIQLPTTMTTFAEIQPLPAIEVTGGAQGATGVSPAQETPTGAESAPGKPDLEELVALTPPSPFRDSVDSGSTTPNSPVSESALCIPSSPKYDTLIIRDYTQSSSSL

The target of one experiment is Metabotropic glutamate receptor 5 (Rattus norvegicus) (UniProt P31424). In words: Displacement of [3H]MPEP from mGluR5 in rat brain membrane at 10 uM. Format: cell membranes. The method in brief:
(§1)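 Binding was measured by the NIMH Psychoactive Drug Screening Program in rat brain membranes, with [3H]MPEP as the mGluR5 radioligand. Single-concentration screens are reported as percent inhibition of [3H]MPEP binding at 10 μM, and some compounds were also tested at 100 μM. For selected compounds, IC50 was determined using a previously published protocol.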
The compound `Cc1nc2cc(-c3ncccn3)ccc2s1` came in with an Activity of 29%.
`Cc1cccc(-c2ccc3sc(C)nc3c2)n1` had an Activity of 17%.
`Cc1ccc2ccc(-c3ncc(F)cn3)cc2n1` yielded an Activity greater than 1%.
Still for that read-out and setting: the figure for `Cc1nc2nc(-c3ccccc3)sc2cc1Br` is 1%.
As to `Cc1ccc2ccc(-c3cccs3)cc2n1`, the Activity was less than 1%.
The same measure, in the same setting: the figure for `Cc1nc2nc(-c3ccccc3)sc2cc1-c1ccc(F)cc1` is 3%.
The same measure, in the same setting: the same measure for `Cc1ccc2ccc(-c3ccccc3)cc2n1`: 50%.
On the same count and under the same terms, the figure for `Cc1ccc2nc(-c3ccccc3)n(C)c2n1` is less than 1%; for `Cc1ccc2ccc(-c3ccccn3)cc2n1` it is 28%.
`Cc1ccc(-c2ccc3ccc(C)nc3c2)nc1` yielded an Activity of 9%.
Still for that read-out and setting: the figure for `Cc1nc2nc(-c3ccccc3)sc2cc1-c1cccc(Cl)c1` is 1%; for `Cc1ccc2sc(-c3ccccc3)nc2n1` it is 16%; for `Cc1ccc2nc(-c3ccccc3)n(CC3CC3)c2n1` it is less than 1%.
Still for that read-out and setting: the same measure for `Cc1nc2nc(-c3ccccc3)sc2cc1-c1cccc(C#N)c1`: 13%; for `COc1ccnc(-c2ccc3sc(C)nc3c2)n1`: 39%.
On the same count and under the same terms, the figure for `COc1cc2sc(-c3ccccc3)nc2nc1C` is less than 1%.

For a further experiment the target is unchanged. In words: Displacement of [3H]MPEP from mGluR5 in rat brain membrane at 100 uM. It is filed as cell membranes. In a few lines: as §1
On to `Cc1nc2cc(-c3ccccc3)ccc2s1`, for which the outcome was inactive.
In the case of `Cc1nc2cc(-c3ccc(F)cc3)ccc2s1`, the outcome was inactive.

In another experiment the target is Metabotropic glutamate receptor 5 (Rattus norvegicus, UniProt P31424). In words: Displacement of [3H]MPEP from mGluR5 in rat brain membrane. Format: cell membranes.
Chain of Metabotropic glutamate receptor 5 (P31424 whole entry): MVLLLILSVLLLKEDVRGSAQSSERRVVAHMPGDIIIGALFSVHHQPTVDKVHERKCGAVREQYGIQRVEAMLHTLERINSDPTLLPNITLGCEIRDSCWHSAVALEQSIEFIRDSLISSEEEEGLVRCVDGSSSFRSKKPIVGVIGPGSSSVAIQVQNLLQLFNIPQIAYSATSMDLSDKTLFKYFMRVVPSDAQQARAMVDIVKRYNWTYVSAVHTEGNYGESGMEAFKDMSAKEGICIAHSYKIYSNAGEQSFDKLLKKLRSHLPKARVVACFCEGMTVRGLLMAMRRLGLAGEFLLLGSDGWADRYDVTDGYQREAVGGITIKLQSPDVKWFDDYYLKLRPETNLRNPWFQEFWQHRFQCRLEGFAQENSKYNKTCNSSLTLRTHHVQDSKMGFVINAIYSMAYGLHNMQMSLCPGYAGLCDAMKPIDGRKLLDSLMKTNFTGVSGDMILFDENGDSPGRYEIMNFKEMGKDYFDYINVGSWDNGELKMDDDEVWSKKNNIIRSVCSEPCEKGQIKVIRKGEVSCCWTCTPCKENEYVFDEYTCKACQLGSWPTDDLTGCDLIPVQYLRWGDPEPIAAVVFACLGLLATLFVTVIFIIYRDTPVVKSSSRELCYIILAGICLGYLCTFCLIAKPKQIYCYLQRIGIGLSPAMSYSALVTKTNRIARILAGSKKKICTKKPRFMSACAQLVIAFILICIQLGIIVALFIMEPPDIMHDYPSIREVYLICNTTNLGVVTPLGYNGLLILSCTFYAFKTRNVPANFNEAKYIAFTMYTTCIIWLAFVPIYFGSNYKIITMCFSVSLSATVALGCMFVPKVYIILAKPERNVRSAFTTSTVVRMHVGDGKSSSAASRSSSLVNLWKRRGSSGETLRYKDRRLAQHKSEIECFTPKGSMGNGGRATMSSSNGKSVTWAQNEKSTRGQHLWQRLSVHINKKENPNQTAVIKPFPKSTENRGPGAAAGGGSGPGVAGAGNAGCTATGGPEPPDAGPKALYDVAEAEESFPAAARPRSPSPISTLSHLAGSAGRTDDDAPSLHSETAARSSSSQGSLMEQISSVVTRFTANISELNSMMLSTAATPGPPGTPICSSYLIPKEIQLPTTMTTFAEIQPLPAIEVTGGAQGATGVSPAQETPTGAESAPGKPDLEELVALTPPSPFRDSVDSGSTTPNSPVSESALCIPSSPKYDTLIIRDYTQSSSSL
The compound `Cc1ccc2ccc(-c3ncccn3)cc2n1` gave a Ki greater than 20 µM.
Regarding `Cc1nc2nc(-c3ccccc3)sc2cc1-c1ccccc1`, the IC50 turned out to be 33.5 µM. That is a double-digit micromolar value.
Turning to `COc1cccc(-c2ccc3sc(C)nc3c2)c1`, the IC50 stood at 43.1 µM.
For `Cc1cc(C)nc(-c2ccc3ccc(C)nc3c2)n1`, the Ki was 2.09 µM.
Still for that read-out and setting: the same measure for `Cc1nc2cc(-c3cccc(C#N)c3)ccc2s1`: 2.1 µM.
`Cc1nc2cc(-c3cccc(Cl)c3)ccc2s1` displayed an IC50 of 43.4 µM.
For the compound `COc1ccnc(-c2ccc3ccc(C)nc3c2)n1`, the Ki was determined as 1.55 µM.
Same read-out and setting: the figure for `Cc1ccc2ccc(-c3cccc(C#N)c3)cc2n1` is 0.11 µM; for `Cc1ccc2ccc(-c3cnccn3)cc2n1` it is greater than 60 µM; for `Cc1nc2nc(-c3ccccc3)sc2cc1-c1cccs1` it is greater than 10 µM.
Same read-out and setting: the same measure for `Cc1ccc2nc(-c3ccccc3)n(Cc3ccccc3)c2n1`: greater than 10 µM.
Same read-out and setting: the same measure for `Cc1ccc2c(n1)nc(-c1ccccc1)n2Cc1ccccc1`: greater than 10 µM; for `Cc1ccc2[nH]c(-c3ccccc3)nc2n1`: greater than 10 µM.
`COc1cc(OC)nc(-c2ccc3ccc(C)nc3c2)n1` came in with a Ki of 5.43 µM. In other words, the single-digit micromolar range.
